This passage reports IC50 and CC50 results from ChEMBL document CHEMBL1141075, “4-Oxo-4,7-dihydrothieno[2,3-b]pyridines as non-nucleoside inhibitors of human cytomegalovirus and related herpesvirus polymerases” (J Med Chem, 2005).

Data set [1] concerns the target T1, DNA polymerase alpha catalytic subunit (Homo sapiens, UniProt P09884).
T1 sequence (P09884 whole entry): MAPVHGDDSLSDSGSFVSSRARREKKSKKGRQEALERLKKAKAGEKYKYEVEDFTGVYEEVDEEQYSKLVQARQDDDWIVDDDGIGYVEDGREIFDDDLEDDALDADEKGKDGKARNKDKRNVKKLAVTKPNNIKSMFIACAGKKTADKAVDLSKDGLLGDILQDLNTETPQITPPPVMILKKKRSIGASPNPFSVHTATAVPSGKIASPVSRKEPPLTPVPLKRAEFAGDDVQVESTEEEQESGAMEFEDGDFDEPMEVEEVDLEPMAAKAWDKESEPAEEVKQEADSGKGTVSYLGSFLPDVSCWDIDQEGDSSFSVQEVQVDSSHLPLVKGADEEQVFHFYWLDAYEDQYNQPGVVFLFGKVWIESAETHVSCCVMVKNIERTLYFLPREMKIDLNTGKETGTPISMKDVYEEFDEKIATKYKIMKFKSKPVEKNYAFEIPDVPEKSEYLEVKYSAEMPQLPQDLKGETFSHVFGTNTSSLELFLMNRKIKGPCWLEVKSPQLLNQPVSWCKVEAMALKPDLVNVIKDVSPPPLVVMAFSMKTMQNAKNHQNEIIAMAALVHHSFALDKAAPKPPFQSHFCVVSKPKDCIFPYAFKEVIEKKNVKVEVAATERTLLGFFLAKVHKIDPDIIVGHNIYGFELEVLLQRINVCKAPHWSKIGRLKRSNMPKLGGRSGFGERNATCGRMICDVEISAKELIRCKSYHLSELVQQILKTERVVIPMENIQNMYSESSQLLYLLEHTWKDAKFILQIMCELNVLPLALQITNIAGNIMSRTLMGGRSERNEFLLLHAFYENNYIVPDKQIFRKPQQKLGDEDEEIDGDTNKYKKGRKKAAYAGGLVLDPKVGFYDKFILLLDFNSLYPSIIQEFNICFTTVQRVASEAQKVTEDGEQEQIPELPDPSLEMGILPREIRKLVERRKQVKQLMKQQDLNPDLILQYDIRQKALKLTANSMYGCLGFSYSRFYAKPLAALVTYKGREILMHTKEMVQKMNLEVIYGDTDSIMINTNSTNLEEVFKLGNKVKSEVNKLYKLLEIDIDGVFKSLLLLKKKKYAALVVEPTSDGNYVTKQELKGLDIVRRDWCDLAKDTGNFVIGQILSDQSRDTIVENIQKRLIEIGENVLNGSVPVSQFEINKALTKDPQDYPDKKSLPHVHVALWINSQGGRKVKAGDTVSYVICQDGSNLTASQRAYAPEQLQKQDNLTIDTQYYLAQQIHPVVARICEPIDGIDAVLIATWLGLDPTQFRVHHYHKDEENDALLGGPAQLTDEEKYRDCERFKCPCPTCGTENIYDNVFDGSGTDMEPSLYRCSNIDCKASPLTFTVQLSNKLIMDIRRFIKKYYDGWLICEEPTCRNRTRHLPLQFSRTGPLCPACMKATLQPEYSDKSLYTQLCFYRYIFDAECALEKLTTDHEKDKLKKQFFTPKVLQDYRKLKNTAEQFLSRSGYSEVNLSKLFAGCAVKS
Nature of the data set: Inhibition of human alpha DNA polymerase (95 uL) activity in a solution containg […] HEPES (pH 7.5) upon incubation for 12 minutes at 26 degrees C with the compound dissolved in DMSO.

Data set [2] in a line: Toxicity on uninfected African green monkey kidney cells determined in microscopic evaluation and quantitative neutral red dye uptake assay. It is filed as cell-based. To be noted: chlorocebus sabaeus, uninfected African green monkey kidney (Vero) cells. The method in brief:
(§1)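 Uninfected cells were seeded as subconfluent monolayers and exposed to compound for 3 days. Viability was judged both by microscopic inspection and by quantitative neutral red dye uptake, giving CC50.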

Data set [3] can be described thus: Toxicity on uninfected human foreskin fibroblast cells determined in microscopic evaluation and quantitative neutral red dye uptake assay. It is filed as cell-based. To be noted: uninfected human foreskin fibroblast (HFF) cells. The method in brief: as §1
For data set [4], the system named is Vero. The data set can be described thus: Antiviral activity against herpes simplex virus type 1 (KOS strain) grown on human foreskin fibroblast cells determined by vedduction in plaque formation upon incubation at 37 degrees C with the compound dissolved in DMSO until plaque were formed. In kind it is functional, cell-based. The method in brief:
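HSV-1 KOS, about 50 PFU per well, was adsorbed for 1 h at 37 °C. The inoculum was then replaced with drug dilutions from 200-fold DMSO stocks in DMEM containing 10% FBS and 0.8% carboxymethyl cellulose. Cultures were kept at 37 °C until plaques appeared. Plaques were counted microscopically or by crystal violet staining (0.1% in 20% ethanol). IC50 came from linear regression of % inhibition relative to the uninhibited control.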

Data set [5] deals with HFF. Nature of the data set: Antiviral activity against human cytomegalovirus (Davis strain) grown on human foreskin fibroblast cells determined by reduction in plaque formation upon incubation at 37 degrees C with the compound dissolved in DMSO. It is filed as functional, cell-based.
Data set [6] deals with T2, DNA polymerase catalytic subunit (Herpes simplex virus (type 1 / strain 17), UniProt P04293).
T2 sequence (P04293 whole entry): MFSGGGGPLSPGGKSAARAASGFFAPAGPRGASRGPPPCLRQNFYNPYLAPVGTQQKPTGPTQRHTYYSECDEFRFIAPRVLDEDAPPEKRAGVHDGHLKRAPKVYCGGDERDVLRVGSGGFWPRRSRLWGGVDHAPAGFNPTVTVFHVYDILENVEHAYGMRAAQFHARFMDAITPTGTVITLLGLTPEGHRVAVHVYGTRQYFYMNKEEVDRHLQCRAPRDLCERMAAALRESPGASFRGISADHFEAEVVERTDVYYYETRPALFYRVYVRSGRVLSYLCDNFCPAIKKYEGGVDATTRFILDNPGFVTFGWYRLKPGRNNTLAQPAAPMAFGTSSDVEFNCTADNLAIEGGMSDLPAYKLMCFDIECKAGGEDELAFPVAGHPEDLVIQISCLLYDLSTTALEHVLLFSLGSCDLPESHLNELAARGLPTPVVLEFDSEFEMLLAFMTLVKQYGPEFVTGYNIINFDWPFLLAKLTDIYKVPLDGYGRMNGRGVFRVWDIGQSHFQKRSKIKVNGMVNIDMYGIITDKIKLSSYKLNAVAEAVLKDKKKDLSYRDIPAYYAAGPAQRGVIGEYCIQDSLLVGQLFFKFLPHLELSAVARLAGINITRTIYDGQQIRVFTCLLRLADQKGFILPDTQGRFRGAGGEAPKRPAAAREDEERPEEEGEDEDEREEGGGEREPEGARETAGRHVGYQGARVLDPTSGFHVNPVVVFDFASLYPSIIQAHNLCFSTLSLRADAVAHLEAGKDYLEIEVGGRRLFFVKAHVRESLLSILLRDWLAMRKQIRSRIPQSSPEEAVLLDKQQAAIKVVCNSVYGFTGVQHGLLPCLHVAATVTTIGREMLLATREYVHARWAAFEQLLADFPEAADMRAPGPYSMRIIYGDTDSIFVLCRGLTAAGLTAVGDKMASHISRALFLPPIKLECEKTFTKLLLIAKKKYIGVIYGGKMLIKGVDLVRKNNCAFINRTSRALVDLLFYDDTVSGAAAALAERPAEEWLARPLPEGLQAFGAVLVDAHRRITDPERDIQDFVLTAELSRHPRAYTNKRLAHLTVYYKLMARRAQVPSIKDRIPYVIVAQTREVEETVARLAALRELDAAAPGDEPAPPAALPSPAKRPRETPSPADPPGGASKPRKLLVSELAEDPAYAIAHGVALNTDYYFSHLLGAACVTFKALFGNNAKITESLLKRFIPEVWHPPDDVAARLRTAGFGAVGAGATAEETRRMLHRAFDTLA
Nature of the data set: Inhibition of herpes simplex virus type 1 DNA polymerase (95 uL) activity in a solution containing […] HEPES (pH 7.5), incubation for 12 minutes at 26 degrees C. More on the design: species or system Human alphaherpesvirus 1.

The test system of data set [7] is HFF. The data set can be described thus: Antiviral activity against Varicella-Zoster virus (Webster strain) grown on human foreskin fibroblast cells determined by vedduction in plaque formation upon incubation at 37 degrees C with the compound dissolved in DMSO until plaque were formed. It is filed as functional, cell-based. The method in brief:
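Monolayers of human foreskin fibroblasts were infected with about 50 PFU per well for 1 h at 37 °C. The inoculum was then replaced with DMEM containing 10% FBS, 0.8% carboxymethyl cellulose and diluted compound from 200-fold DMSO stocks. Plates were incubated at 37 °C until plaques formed. Plaques were counted microscopically or after 0.1% crystal violet staining. IC50 came from linear regression of % inhibition versus untreated controls.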

In data set [8] the test system is Vero. The data set can be described thus: cells. To be noted: Chlorocebus sabaeus, 1 h.
Data set [9] relates to Vero. The data set can be described thus: cells. Conditions: Chlorocebus sabaeus, 1 h. This is another data set of the same source.
The subject of data set [10] is Vero. Nature of the data set: cells. To be noted: Chlorocebus sabaeus, 1 h. This is another data set of the same source.
In data set [11] the test system is Vero. Nature of the data set: cells. Conditions: Chlorocebus sabaeus, 1 h. The source holds these as a separate data set.
Data set [12] relates to Vero. The data set can be described thus: cells. Conditions: Chlorocebus sabaeus, 1 h. This is another data set of the same source.
Data set [13] relates to Vero. The data set can be described thus: cells. Conditions: Chlorocebus sabaeus, 1 h. This is another data set of the same source.
In data set [14] the test system is Vero. Nature of the data set: cells. To be noted: Chlorocebus sabaeus, 1 h. This is another data set of the same source.
In data set [15] the test system is Vero. The data set can be described thus: cells. To be noted: Chlorocebus sabaeus, 1 h. The source holds these as a separate data set.
In data set [16] the test system is Vero. Nature of the data set: cells. Conditions: Chlorocebus sabaeus, 1 h. This is another data set of the same source.
The test system of data set [17] is HFF. Nature of the data set: Antiviral activity against human cytomegalovirus Ad169 (WT) plaque forming unit grown on Human foreskin fibroblast cells upon incubation for 1 hour at 37 degrees C with compound dissolved in DMSO. In kind it is functional, cell-based. In outline:
(§2)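 Plaque reduction: about 50 PFU added per well of a 24-well dish of the appropriate cells, 1 h at 37 °C, then the inoculum was replaced by drug-containing DMEM with 10% FBS and 0.8% carboxymethyl cellulose. DMSO stocks were 200-fold. Plates were held at 37 °C until plaques formed. Plaques were counted microscopically or after crystal violet stain. Percent inhibition was taken against the uninhibited control, with IC50 by linear regression.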

Data set [18] deals with HFF. Nature of the data set: Antiviral activity against human cytomegalovirus Ad169 (V823A) plaque forming unit grown on Human foreskin fibroblast cells upon incubation for 1 hour at 37 degrees C with compound dissolved in DMSO. It is filed as functional, cell-based. The method in brief: as §2

What is called IC50 is the concentration that inhibits the measured activity by half. The term CC50 denotes the concentration giving 50% cytotoxicity. For `Cn1cc(C(=O)NCc2ccc(Cl)cc2)c(=O)c2cc(CCCO)sc21`, the IC50 in data set [1] was more than 40 µM; in the data set on Vero [4], 3 µM; in the data set with HFF [5], 0.6 µM; in data set [6] it was 0.5 µM; in the data set on HFF [7], 0.09 µM. Further, the 50% cytotoxic concentration (CC50) in data set [2] and in data set [3] was more than 100 µM each time.

For the compound `Nc1nc2c(ncn2COCCO)c(=O)[nH]1` [ACYCLOVIR], the half-inhibitory concentration (IC50) in the data set with Vero [8] was 2.8 µM; with Vero [9] it was more than 10 µM; in the data set with Vero [10], 3.5 µM; with Vero [11] it was 4.4 µM; with Vero [12], 2.4 µM; in the data set with Vero [13], more than 10 µM. Moreover, the values for the IC50 in the data set on Vero [14], in the data set on Vero [15] and in the data set on Vero [16] were more than 10 µM, more than 10 µM and 5.4 µM, respectively. The CC50 in data set [2] and in data set [3] was more than 100 µM each time.

`Nc1nc2c(ncn2COC(CO)CO)c(=O)[nH]1` [GANCICLOVIR]: the 50% inhibitory concentration (IC50) with HFF [17] and in the data set with HFF [18] was 0.8 µM in each case. Further, the CC50 in data set [2] and in data set [3] was more than 100 µM in each case.
